Among the data in ChEMBL document CHEMBL4138262, “Antineoplastic Agents. 606. The Betulastatins” (2018) are GI50 values, retold here.

≈ marks a conversion by molar mass, not a printed value.

Common to all, as to format: functional
One test concerns MCF7. Put plainly: Growth inhibition of human MCF7 cells after 48 hrs by SRB assay. Particulars: MCF7, 48 h. In short, it runs like this:
(§1)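 Cells in RPMI1640 with 5% fetal bovine serum were seeded in 96-well plates and incubated 24 h before serial dilutions of compound were added. After 48 h, plates were TCA-fixed, stained with sulforhodamine B and read on a microplate reader. Five serial dilutions were tested, with optical density in duplicate per end point. GI50 was calculated from optical density as the concentration halving net protein increase.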
(In general: The SRB assay estimates cell density from bound dye.)

Another test deals with NCI-H460. Put plainly: Growth inhibition of human NCI-H460 cells after 48 hrs by SRB assay. Particulars: NCI-H460, 48 h. In short, it runs like this: as §1
A further test has as its system KM-20L2. Put plainly: Growth inhibition of human KM20L2 cells after 48 hrs by SRB assay. Particulars: KM-20L2, 48 h. In short, it runs like this: as §1
The subject of the next test is DU-145. Put plainly: Growth inhibition of human DU145 cells after 48 hrs by SRB assay. Particulars: DU-145, 48 h. In short, it runs like this: as §1
The subject of the next test is BXPC-3. The test can be described thus: Growth inhibition of human BxPC3 cells after 48 hrs by SRB assay. Particulars: BXPC-3, 48 h. The method in brief: as §1
For a further test, the system named is SF-268. The test can be described thus: Growth inhibition of human SF268 cells after 48 hrs by SRB assay. Particulars: SF-268, 48 h. The method in brief: as §1

In the case of `C=C(C)[C@@H]1CC[C@]2(COC(C)=O)CC[C@]3(C)[C@H](CC[C@@H]4[C@@]5(C)CC[C@H](NC(=O)[C@H](C)[C@@H](OC)[C@@H]6CCCN6C(=O)OC(C)(C)C)C(C)(C)[C@@H]5CC[C@]43C)[C@@H]12`, the GI50 in the test on MCF7, with NCI-H460, in the test with KM-20L2, in the test on DU-145, in the test with BXPC-3 and in the test on SF-268 was above 10 µg/mL throughout.

As for `C=C(CNC(=O)[C@H](C)[C@@H](OC)[C@@H]1CCCN1C(=O)C[C@@H](OC)[C@H]([C@@H](C)CC)N(C)C(=O)[C@@H](NC(=O)[C@H](C(C)C)N(C)C)C(C)C)[C@@H]1CC[C@]2(COC(C)=O)CC[C@]3(C)[C@H](CC[C@@H]4[C@@]5(C)CC[C@H](OC(C)=O)C(C)(C)[C@@H]5CC[C@]43C)[C@@H]12`, the GI50 (usually the concentration at which growth is held to half of that of the control) is 6.3 µg/mL (≈ 5.61 µM) in the test with MCF7; above 10 µg/mL in the test with NCI-H460; 4 µg/mL (≈ 3.56 µM) in the test with KM-20L2; 3 µg/mL (≈ 2.67 µM) in the test on DU-145; 8 µg/mL (≈ 7.13 µM) in the test with BXPC-3; 4 µg/mL (≈ 3.56 µM) in the test on SF-268.

In the case of `C=C(CNC(=O)[C@H](C)[C@@H](OC)[C@@H]1CCCN1C(=O)OC(C)(C)C)[C@@H]1CC[C@]2(COC(C)=O)CC[C@]3(C)[C@H](CC[C@@H]4[C@@]5(C)CC[C@H](OC(C)=O)C(C)(C)[C@@H]5CC[C@]43C)[C@@H]12`, the GI50 was above 10 µg/mL in the test with MCF7; above 10 µg/mL in the test with NCI-H460; 7 µg/mL (≈ 8.63 µM) in the test on KM-20L2; above 10 µg/mL in the test on DU-145; above 10 µg/mL in the test with BXPC-3; 5.9 µg/mL (≈ 7.27 µM) in the test with SF-268.

For the compound `C=C(C)[C@@H]1CC[C@]2(CNC(=O)[C@H](C)[C@@H](OC)[C@@H]3CCCN3C(=O)OC(C)(C)C)CC[C@]3(C)[C@H](CC[C@@H]4[C@@]5(C)CC[C@H](OC(C)=O)C(C)(C)[C@@H]5CC[C@]43C)[C@@H]12`, the GI50 with MCF7, in the test with NCI-H460, in the test on KM-20L2, with DU-145, in the test with BXPC-3 and with SF-268 was above 10 µg/mL throughout.

Take `C=C(C)[C@@H]1CC[C@]2(CNC(=O)[C@H](C)[C@@H](OC)[C@@H]3CCCN3C(=O)C[C@@H](OC)[C@H]([C@@H](C)CC)N(C)C(=O)[C@@H](NC(=O)[C@H](C(C)C)N(C)C)C(C)C)CC[C@]3(C)[C@H](CC[C@@H]4[C@@]5(C)CC[C@H](OC(C)=O)C(C)(C)[C@@H]5CC[C@]43C)[C@@H]12`: the GI50 in the test with MCF7 was determined as 3.6 µg/mL (≈ 3.38 µM); in the test with NCI-H460, 4.2 µg/mL (≈ 3.95 µM); in the test on KM-20L2, 2.4 µg/mL (≈ 2.25 µM); in the test with DU-145 it was 3.7 µg/mL (≈ 3.48 µM); in the test on BXPC-3, 4.1 µg/mL (≈ 3.85 µM); in the test with SF-268 it was 2.6 µg/mL (≈ 2.44 µM).

Consider `C=C(CN)[C@@H]1CC[C@]2(CO)CC[C@]3(C)[C@H](CC[C@@H]4[C@@]5(C)CC[C@H](O)C(C)(C)[C@@H]5CC[C@]43C)[C@@H]12`, for which the GI50 in the test with MCF7 is 3.1 µg/mL (≈ 6.77 µM); with NCI-H460, 4 µg/mL (≈ 8.74 µM); in the test with KM-20L2, 2.9 µg/mL (≈ 6.34 µM); in the test on DU-145, 2.1 µg/mL (≈ 4.59 µM); in the test with BXPC-3, 3 µg/mL (≈ 6.55 µM); with SF-268, 4.2 µg/mL (≈ 9.18 µM).

In the case of `C=C(C)[C@@H]1CC[C@]2(CO)CC[C@]3(C)[C@H](CC[C@@H]4[C@@]5(C)CC[C@H](NC(=O)[C@H](C)[C@@H](OC)[C@@H]6CCCN6C(=O)C[C@@H](OC)[C@H]([C@@H](C)CC)N(C)C(=O)[C@@H](NC(=O)[C@H](C(C)C)N(C)C)C(C)C)C(C)(C)[C@@H]5CC[C@]43C)[C@@H]12`, the GI50 was found to be 0.7 µg/mL (≈ 0.685 µM) in the test on MCF7; 2.1 µg/mL (≈ 2.05 µM) in the test on NCI-H460; 0.85 µg/mL (≈ 0.831 µM) in the test with KM-20L2; 0.4 µg/mL (≈ 0.391 µM) in the test with DU-145; 2 µg/mL (≈ 1.96 µM) with BXPC-3; 0.4 µg/mL (≈ 0.391 µM) with SF-268.

In the case of `C=C(C)[C@@H]1CC[C@]2(C=O)CC[C@]3(C)[C@H](CC[C@@H]4[C@@]5(C)CC[C@H](OC(C)=O)C(C)(C)[C@@H]5CC[C@]43C)[C@@H]12`, the GI50 in the test with MCF7, in the test on NCI-H460, in the test on KM-20L2, with DU-145, in the test on BXPC-3 and in the test with SF-268 was above 10 µg/mL throughout.

Take `C=C(C)[C@@H]1CC[C@]2(COC(C)=O)CC[C@]3(C)[C@H](CC[C@@H]4[C@@]5(C)CC[C@H](N)C(C)(C)[C@@H]5CC[C@]43C)[C@@H]12`: the GI50 is 0.2 µg/mL (≈ 0.413 µM) in the test on MCF7; 0.21 µg/mL (≈ 0.434 µM) with NCI-H460; 0.35 µg/mL (≈ 0.723 µM) in the test with KM-20L2; 0.13 µg/mL (≈ 0.269 µM) in the test with DU-145; 1.1 µg/mL (≈ 2.27 µM) with BXPC-3; 0.21 µg/mL (≈ 0.434 µM) in the test on SF-268.
